According to ChEMBL document CHEMBL4689842, “EUbOPEN Chemogenomics Library wave 1” (2021):

System: HEK-293T
Assay: Multiplex assay against HEK293T;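 for Population Tubulin-Different-Phenotype (%): share of the cells with healthy nuclei that show this phenotype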
Format: toxicity, cell-based
Settings: human
In short: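 On a CQ1 microscope at 37°C and 5% CO2, live cells were imaged after compound addition. They had been stained at seeding with Hoechst33342, BioTracker Green Microtubule Cytoskeleton Dye, MitoTracker Red and Annexin V Alexa Fluor 680. CellPathfinder machine-learning gating assigned cells to Hoechst high-intensity objects or normal cells, normal cells to healthy, pyknosed or fragmented nuclei, and pyknosed cells to mitotic or apoptotic. Tubulin, mitochondrial-mass and membrane-permeability phenotypes are per cents of healthy-nucleus cells.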

[1] = 12 h, 1 µM, compound concentration 1 uM, replicate 1
[2] = 12 h, 1 µM, compound concentration 1 uM, replicate 2
[3] = 12 h, 10 µM, compound concentration 10 uM, replicate 1
[4] = 12 h, 10 µM, compound concentration 10 uM, replicate 2
[5] = 24 h, 1 µM, compound concentration 1 uM, replicate 1
[6] = 24 h, 1 µM, compound concentration 1 uM, replicate 2
[7] = 24 h, 10 µM, compound concentration 10 uM, replicate 1
[8] = 24 h, 10 µM, compound concentration 10 uM, replicate 2
[9] = 48 h, 1 µM, compound concentration 1 uM, replicate 1
[10] = 48 h, 1 µM, compound concentration 1 uM, replicate 2
[11] = 48 h, 10 µM, compound concentration 10 uM, replicate 1
[12] = 48 h, 10 µM, compound concentration 10 uM, replicate 2

## CC(C)(O)CNc1ncc(-c2ccnc(Nc3ccnc(Cl)c3)n2)c(CC2CC2)n1
[1]
  Population Apoptotic (%): 59%
  Population Fragmented Nuclei (%): 14%
  Population Healthy Nuclei (%): 25%
  Population Hoechst High Intensity Objects (%): 16%
  Population Membrane Permeable-Phenotype (%): 4%
  Population Mitochondria Different-Phenotype (%): 90%
  Population Mitotic Cells (%): 40%
  Population Normal (%): 83%
  Population Pyknosed Nuclei (%): 59%
  Population Tubulin-Different-Phenotype (%): 75%
  Total Cell Count: 287
[2]
  Population Apoptotic (%): 17%
  Population Fragmented Nuclei (%): 9%
  Population Healthy Nuclei (%): 23%
  Population Hoechst High Intensity Objects (%): 8%
  Population Membrane Permeable-Phenotype (%): 13%
  Population Mitochondria Different-Phenotype (%): 13%
  Population Mitotic Cells (%): 82%
  Population Normal (%): 91%
  Population Pyknosed Nuclei (%): 67%
  Population Tubulin-Different-Phenotype (%): 31%
  Total Cell Count: 133
[3]
  Population Apoptotic (%): 72%
  Population Fragmented Nuclei (%): 11%
  Population Healthy Nuclei (%): 5%
  Population Hoechst High Intensity Objects (%): 23%
  Population Membrane Permeable-Phenotype (%): 13%
  Population Mitochondria Different-Phenotype (%): 93%
  Population Mitotic Cells (%): 27%
  Population Normal (%): 76%
  Population Pyknosed Nuclei (%): 83%
  Population Tubulin-Different-Phenotype (%): 86%
  Total Cell Count: 381
[4]
  Population Apoptotic (%): 52%
  Population Fragmented Nuclei (%): 4%
  Population Healthy Nuclei (%): 3%
  Population Hoechst High Intensity Objects (%): 14%
  Population Membrane Permeable-Phenotype (%): 28%
  Population Mitochondria Different-Phenotype (%): 85%
  Population Mitotic Cells (%): 47%
  Population Normal (%): 85%
  Population Pyknosed Nuclei (%): 91%
  Population Tubulin-Different-Phenotype (%): 42%
  Total Cell Count: 213
[5]
  Population Apoptotic (%): 49%
  Population Fragmented Nuclei (%): 12%
  Population Healthy Nuclei (%): 28%
  Population Hoechst High Intensity Objects (%): 15%
  Population Membrane Permeable-Phenotype (%): 1%
  Population Mitochondria Different-Phenotype (%): 82%
  Population Mitotic Cells (%): 50%
  Population Normal (%): 84%
  Population Pyknosed Nuclei (%): 58%
  Population Tubulin-Different-Phenotype (%): 89%
  Total Cell Count: 319
[6]
  Population Apoptotic (%): 27%
  Population Fragmented Nuclei (%): 9%
  Population Healthy Nuclei (%): 34%
  Population Hoechst High Intensity Objects (%): 5%
  Population Membrane Permeable-Phenotype (%): 6%
  Population Mitochondria Different-Phenotype (%): 27%
  Population Mitotic Cells (%): 72%
  Population Normal (%): 94%
  Population Pyknosed Nuclei (%): 56%
  Population Tubulin-Different-Phenotype (%): 68%
  Total Cell Count: 145
[7]
  Population Apoptotic (%): 73%
  Population Fragmented Nuclei (%): 15%
  Population Healthy Nuclei (%): 3%
  Population Hoechst High Intensity Objects (%): 23%
  Population Membrane Permeable-Phenotype (%): 11%
  Population Mitochondria Different-Phenotype (%): 100%
  Population Mitotic Cells (%): 26%
  Population Normal (%): 76%
  Population Pyknosed Nuclei (%): 81%
  Population Tubulin-Different-Phenotype (%): 100%
  Total Cell Count: 382
[8]
  Population Apoptotic (%): 64%
  Population Fragmented Nuclei (%): 2%
  Population Healthy Nuclei (%): 2%
  Population Hoechst High Intensity Objects (%): 16%
  Population Membrane Permeable-Phenotype (%): 40%
  Population Mitochondria Different-Phenotype (%): 80%
  Population Mitotic Cells (%): 35%
  Population Normal (%): 83%
  Population Pyknosed Nuclei (%): 94%
  Population Tubulin-Different-Phenotype (%): 40%
  Total Cell Count: 208
[9]
  Population Apoptotic (%): 40%
  Population Fragmented Nuclei (%): 22%
  Population Healthy Nuclei (%): 29%
  Population Hoechst High Intensity Objects (%): 17%
  Population Membrane Permeable-Phenotype (%): 3%
  Population Mitochondria Different-Phenotype (%): 62%
  Population Mitotic Cells (%): 59%
  Population Normal (%): 82%
  Population Pyknosed Nuclei (%): 47%
  Population Tubulin-Different-Phenotype (%): 68%
  Total Cell Count: 360
[10]
  Population Apoptotic (%): 25%
  Population Fragmented Nuclei (%): 5%
  Population Healthy Nuclei (%): 68%
  Population Hoechst High Intensity Objects (%): 5%
  Population Membrane Permeable-Phenotype (%): 10%
  Population Mitochondria Different-Phenotype (%): 10%
  Population Mitotic Cells (%): 75%
  Population Normal (%): 94%
  Population Pyknosed Nuclei (%): 26%
  Population Tubulin-Different-Phenotype (%): 57%
  Total Cell Count: 209
[11]
  Population Apoptotic (%): 72%
  Population Fragmented Nuclei (%): 22%
  Population Healthy Nuclei (%): 1%
  Population Hoechst High Intensity Objects (%): 28%
  Population Membrane Permeable-Phenotype (%): 25%
  Population Mitochondria Different-Phenotype (%): 100%
  Population Mitotic Cells (%): 27%
  Population Normal (%): 71%
  Population Pyknosed Nuclei (%): 76%
  Population Tubulin-Different-Phenotype (%): 100%
  Total Cell Count: 373
[12]
  Population Apoptotic (%): 63%
  Population Fragmented Nuclei (%): 6%
  Population Healthy Nuclei (%): 3%
  Population Hoechst High Intensity Objects (%): 16%
  Population Membrane Permeable-Phenotype (%): 0%
  Population Mitochondria Different-Phenotype (%): 71%
  Population Mitotic Cells (%): 36%
  Population Normal (%): 83%
  Population Pyknosed Nuclei (%): 89%
  Population Tubulin-Different-Phenotype (%): 71%
  Total Cell Count: 212
